Source: ChEMBL document CHEMBL1681679, “Investigation of a novel molecular descriptor for the lead optimization of 4-aminoquinazolines as vascular endothelial growth factor receptor-2 inhibitors: application for quantitative structure-activity relationship analysis in lead optimization” (Bioorg Med Chem Lett, 2011)

What follows are compounds tested against T1, Vascular endothelial growth factor receptor 2 (Homo sapiens, UniProt P35968) (assay: Inhibition of human recombinant His-tagged VEGFR2 assessed as […] absorption at 10 uM by ELISA assay in presence of 20 uM ATP). Details: not given.
T1 sequence (P35968 whole entry, the tested form may be a part): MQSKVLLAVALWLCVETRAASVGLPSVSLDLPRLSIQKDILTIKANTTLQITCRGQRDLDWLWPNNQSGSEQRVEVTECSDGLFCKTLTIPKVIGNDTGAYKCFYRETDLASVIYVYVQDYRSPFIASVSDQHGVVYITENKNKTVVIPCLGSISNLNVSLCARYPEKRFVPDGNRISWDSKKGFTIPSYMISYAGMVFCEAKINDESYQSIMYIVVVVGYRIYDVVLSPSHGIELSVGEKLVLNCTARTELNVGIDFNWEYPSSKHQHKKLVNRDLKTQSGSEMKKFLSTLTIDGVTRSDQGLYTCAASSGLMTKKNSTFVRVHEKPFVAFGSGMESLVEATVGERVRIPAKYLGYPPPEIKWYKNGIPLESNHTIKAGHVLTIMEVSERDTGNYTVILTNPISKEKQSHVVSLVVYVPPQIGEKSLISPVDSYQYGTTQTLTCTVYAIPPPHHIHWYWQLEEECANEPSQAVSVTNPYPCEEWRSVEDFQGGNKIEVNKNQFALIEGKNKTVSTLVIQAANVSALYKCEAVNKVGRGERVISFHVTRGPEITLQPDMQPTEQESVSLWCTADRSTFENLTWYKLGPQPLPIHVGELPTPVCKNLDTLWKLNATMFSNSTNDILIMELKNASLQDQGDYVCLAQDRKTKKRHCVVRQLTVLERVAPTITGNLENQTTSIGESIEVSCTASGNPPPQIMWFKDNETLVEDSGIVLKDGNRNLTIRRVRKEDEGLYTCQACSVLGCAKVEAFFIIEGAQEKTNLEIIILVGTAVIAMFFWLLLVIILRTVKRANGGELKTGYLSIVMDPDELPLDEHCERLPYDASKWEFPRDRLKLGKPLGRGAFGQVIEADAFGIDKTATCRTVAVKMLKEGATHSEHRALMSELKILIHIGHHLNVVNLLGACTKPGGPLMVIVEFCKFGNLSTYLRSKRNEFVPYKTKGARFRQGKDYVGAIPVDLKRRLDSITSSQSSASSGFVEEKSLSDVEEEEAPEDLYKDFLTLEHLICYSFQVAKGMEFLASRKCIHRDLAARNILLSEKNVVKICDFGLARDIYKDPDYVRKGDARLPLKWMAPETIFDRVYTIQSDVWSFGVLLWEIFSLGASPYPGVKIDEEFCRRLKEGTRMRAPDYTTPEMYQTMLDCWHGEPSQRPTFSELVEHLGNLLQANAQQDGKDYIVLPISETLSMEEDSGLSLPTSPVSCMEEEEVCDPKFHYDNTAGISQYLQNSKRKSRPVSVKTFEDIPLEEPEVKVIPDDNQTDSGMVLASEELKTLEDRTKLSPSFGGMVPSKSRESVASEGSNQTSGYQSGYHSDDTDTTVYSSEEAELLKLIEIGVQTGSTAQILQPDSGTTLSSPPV
In short: (§1)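 Human N-terminal His6-tagged recombinant VEGFR2 kinase domain (aa790-end), 100 ng per well, with 20 μM ATP and 1.5 μM substrate peptide (final), in streptavidin-coated wells. Kinase buffer contains up to 1% DMSO. Read-out is ELISA absorbance at 450 nm. Each run includes blank, control, DMSO control and standard. Value is average percent inhibition at the stated final compound concentration, replicates assayed on separate days.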

inhibition [%] | SMILES
13 | COc1cc2ncnc(NC(C)C)c2cc1OC
5 | COc1cc2ncnc(Nc3ccc(F)c(F)c3)c2cc1OC
0 | CCOc1ncnc2cc(OC)c(OC)cc12
6 | COc1cc2ncnc(Nc3ccc(F)cc3)c2cc1OC
66 | COc1cc2ncnc(Nc3ccc(C)c(F)c3)c2cc1OC
2 | COc1cc2ncnc(OC(C)C)c2cc1OC
19 | COc1cc2ncnc(Nc3ccccc3)c2cc1OC
17 | COc1cc2ncnc(NC3CCCCC3)c2cc1OC
4 | COc1cc2ncnc(Nc3ccc(Cl)cc3)c2cc1OC
9 | COc1cc2ncnc(Nc3ccc(C)c(Cl)c3)c2cc1OC

The compounds below were run against T1, Vascular endothelial growth factor receptor 2. Details: 25 uM.

inhibition [%] | SMILES
46 | COc1ccc(-c2cnc3c(-c4ccsc4)cnn3c2)cc1

Each compound was assayed against T1, Vascular endothelial growth factor receptor 2 (assay: Inhibition of human recombinant His-tagged VEGFR2 assessed as […] absorption by ELISA assay in presence of 20 uM ATP). Details: not given.

IC50 [nM] | SMILES
2 | Cc1cc(F)c(Nc2ncnc3cc(OCc4ccccc4)ccc23)cc1O

What follows are compounds tested against T1, Vascular endothelial growth factor receptor 2 (assay: Inhibition of human recombinant His-tagged VEGFR2 assessed as […] absorption at 20 uM by ELISA assay in presence of 20 uM ATP). Details: not given.
In short: as §1

inhibition [%] | SMILES
37 | Cc1cc(F)c(Nc2ncnc3cc(OCc4ccccc4)ccc23)cc1O
